By kcat is commonly meant the maximal rate divided by the concentration of active sites. As a reminder, the Km is the substrate concentration at which the rate is half of its maximum. The kcat/Km is the second-order rate constant that governs catalysis at low substrate concentration.

The nature of data set [1]: Drug metabolism assessed as OXA10 (unknown origin)-mediated compound hydrolysis by measuring (R)-2-((1S,2R)-1-carboxy-2-hydroxypropyl)-5-((R)-tetrahydrofuran-2-yl)-2,3-dihydrothiazole-4-carboxylic acid formation at 5 mM incubated for 16 hrs by 1H-NMR based analysis. It counts as ADME. The conditions noted are these: bacteria, 5000 µM. The procedure, abridged:
(§1)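 OXA-10 at 5 μM with 5 mM faropenem, incubated 16 h in 50 mM sodium phosphate, pH 7.5, 10% (v/v) D2O. Product formation read by 1H NMR (700 MHz) methyl group resonances.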

Data set [2] is described as follows: Drug metabolism assessed as OXA-23 (unknown origin)-mediated compound hydrolysis by measuring (R)-2-((1S,2R)-1-carboxy-2-hydroxypropyl)-5-((R)-tetrahydrofuran-2-yl)-2,3-dihydrothiazole-4-carboxylic acid formation at 2 mM incubated for 15 mins by 1H-NMR based analysis. It counts as ADME. The note with it: bacteria, 0.25 h, 2000 µM.
The nature of data set [3]: Drug metabolism assessed as KPC-2 (unknown origin)-mediated compound hydrolysis by measuring (R)-2-((1S,2R)-1-carboxy-2-hydroxypropyl)-5-((R)-tetrahydrofuran-2-yl)-2,3-dihydrothiazole-4-carboxylic acid formation at 5 mM incubated for 72 mins by 1H-NMR based analysis. It counts as ADME. The conditions noted are these: bacteria, 1.2 h, 5000 µM.
The nature of data set [4]: Drug metabolism assessed as L1 (unknown origin)-mediated compound hydrolysis by measuring (R)-2-((1S,2R)-1-carboxy-2-hydroxypropyl)-5-((R)-tetrahydrofuran-2-yl)-2,3-dihydrothiazole-4-carboxylic acid formation at 5 mM incubated for 5 mins by 1H-NMR based analysis. The class given is ADME. The note with it: bacteria, 5000 µM. The procedure, abridged:
(§2)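 L1 enzyme (125 nM) reacted with 5 mM faropenem for 5 min in 50 mM sodium phosphate pH 7.5 containing 10% (v/v) D2O. Product species assigned by 1H NMR (700 MHz) methyl resonances.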

The nature of data set [5]: Drug metabolism assessed as OXA-23 (unknown origin)-mediated compound hydrolysis by measuring (S)-2-((1S,2R)-1-carboxy-2-hydroxypropyl)-5-((R)-tetrahydrofuran-2-yl)-2,3-dihydrothiazole-4-carboxylic acid formation at 2 mM incubated for 15 mins by 1H-NMR based analysis. It counts as ADME. The conditions noted are these: bacteria, 0.25 h, 2000 µM.
The nature of data set [6]: Drug metabolism assessed as VIM-1 (unknown origin)-mediated compound hydrolysis by measuring (S)-2-((1S,2R)-1-carboxy-2-hydroxypropyl)-5-((R)-tetrahydrofuran-2-yl)-2,3-dihydrothiazole-4-carboxylic acid formation at 5 mM incubated for 5 mins by 1H-NMR based analysis. It counts as ADME. The note with it: bacteria, 5000 µM.
Data set [7] in a line: Drug metabolism assessed as NDM-1 (unknown origin)-mediated compound hydrolysis by measuring (S)-2-((1S,2R)-1-carboxy-2-hydroxypropyl)-5-((R)-tetrahydrofuran-2-yl)-2,3-dihydrothiazole-4-carboxylic acid formation at 5 mM incubated for 5 mins by 1H-NMR based analysis. It counts as ADME. The conditions noted are these: bacteria, 5000 µM. Put shortly:
(§3)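 NDM-1 used at 5 μM with 5 mM faropenem, 5 min incubation, in 50 mM sodium phosphate, pH 7.5, 10% (v/v) D2O. Degradation products monitored by 700 MHz 1H NMR via methyl group signals.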

Data set [8] can be described thus: Drug metabolism assessed as KPC-2 (unknown origin)-mediated compound hydrolysis by measuring (S)-2-((1S,2R)-1-carboxy-2-hydroxypropyl)-5-((R)-tetrahydrofuran-2-yl)-2,3-dihydrothiazole-4-carboxylic acid formation at 5 mM incubated for 72 mins by 1H-NMR based analysis. It counts as ADME. The note with it: bacteria, 1.2 h, 5000 µM.
The nature of data set [9]: Drug metabolism assessed as L1 (unknown origin)-mediated compound hydrolysis by measuring (S)-2-((1S,2R)-1-carboxy-2-hydroxypropyl)-5-((R)-tetrahydrofuran-2-yl)-2,3-dihydrothiazole-4-carboxylic acid formation at 5 mM incubated for 5 mins by 1H-NMR based analysis. It counts as ADME. The note with it: bacteria, 5000 µM. Put shortly: as §2
Data set [10] can be described thus: Drug metabolism assessed as OXA10 (unknown origin)-mediated compound hydrolysis by measuring (R)-2-((1S,2R)-1-carboxy-2-hydroxypropyl)-5-(4-hydroxybutylidene)-2,5-dihydrothiazole-4-carboxylic acid formation at 5 mM incubated for 16 hrs by 1H-NMR based analysis. It counts as ADME. The note with it: bacteria, 5000 µM. The procedure, abridged: as §1
The nature of data set [11]: Drug metabolism assessed as OXA-48 (unknown origin)-mediated compound hydrolysis by measuring (R)-2-((1S,2R)-1-carboxy-2-hydroxypropyl)-5-(4-hydroxybutylidene)-2,5-dihydrothiazole-4-carboxylic acid formation at 5 mM incubated for 55 mins by 1H-NMR based analysis. The class given is ADME. The note with it: bacteria, 5000 µM. Put shortly:
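Reaction of OXA-48 (5 μM) with 5 mM faropenem for 55 min in 50 mM sodium phosphate pH 7.5, 10% (v/v) D2O. Products assigned from methyl group resonances in 700 MHz 1H NMR spectra.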

Data set [12] can be described thus: Drug metabolism assessed as VIM-1 (unknown origin)-mediated compound hydrolysis by measuring (R)-2-((1S,2R)-1-carboxy-2-hydroxypropyl)-5-(4-hydroxybutylidene)-2,5-dihydrothiazole-4-carboxylic acid formation at 5 mM incubated for 5 mins by 1H-NMR based analysis. The class given is ADME. The conditions noted are these: bacteria, 5000 µM.
The nature of data set [13]: Drug metabolism assessed as VIM-2 (unknown origin)-mediated compound hydrolysis by measuring (R)-2-((1S,2R)-1-carboxy-2-hydroxypropyl)-5-(4-hydroxybutylidene)-2,5-dihydrothiazole-4-carboxylic acid formation at 5 mM incubated for 5 mins by 1H-NMR based analysis. The class given is ADME. The conditions noted are these: bacteria, 5000 µM.
A short description of data set [14]: Drug metabolism assessed as KPC-2 (unknown origin)-mediated compound hydrolysis by measuring (R)-2-((1S,2R)-1-carboxy-2-hydroxypropyl)-5-(4-hydroxybutylidene)-2,5-dihydrothiazole-4-carboxylic acid formation at 5 mM incubated for 72 mins by 1H-NMR based analysis. It counts as ADME. The note with it: bacteria, 1.2 h, 5000 µM.
Data set [15] is described as follows: Drug metabolism assessed as L1 (unknown origin)-mediated compound hydrolysis by measuring (R)-2-((1S,2R)-1-carboxy-2-hydroxypropyl)-5-(4-hydroxybutylidene)-2,5-dihydrothiazole-4-carboxylic acid formation at 5 mM incubated for 5 mins by 1H-NMR based analysis. It counts as ADME. The note with it: bacteria, 5000 µM. The procedure, abridged: as §2
Data set [16] in a line: Drug metabolism assessed as NDM-1 (unknown origin)-mediated compound hydrolysis by measuring (S)-2-((1S,2R)-1-carboxy-2-hydroxypropyl)-5-(4-hydroxybutylidene)-2,5-dihydrothiazole-4-carboxylic acid formation at 5 mM incubated for 5 mins by 1H-NMR based analysis. The class given is ADME. The conditions noted are these: bacteria, 5000 µM. The procedure, abridged: as §3
Data set [17] is described as follows: Drug metabolism assessed as L1 (unknown origin)-mediated compound hydrolysis by measuring (S)-2-((1S,2R)-1-carboxy-2-hydroxypropyl)-5-(4-hydroxybutylidene)-2,5-dihydrothiazole-4-carboxylic acid formation at 5 mM incubated for 5 mins by 1H-NMR based analysis. The class given is ADME. The note with it: bacteria, 5000 µM. The procedure, abridged:
as §2

In data set [18] the test system is Bacteria.
Data set [19] relates to Mycobacterium tuberculosis H37Rv.
In data set [20] the test system is Bacteria. The source holds these as a separate data set.
In data set [21] the test system is Bacteria. This is another data set of the same source.
For another data set, the system named is Bradyrhizobium japonicum. The note with it: USDA110.
The test system of data set [22] is Bacteria. The source holds these as a separate data set.

`C[C@@H](O)[C@H]1C(=O)N2C(C(=O)O)=C([C@H]3CCCO3)S[C@H]12` [FAROPENEM]: the Drug metabolism entry in data set [1], in data set [2], in [3], in data set [4], in data set [5] and in data set [6] was “Metabolite_Detected” in each case. For the same molecule, the Drug metabolism entry in data set [7], in data set [8], in data set [9], in [10], in data set [11] and in data set [12] was “Metabolite_Detected” in each case. Further, the Drug metabolism result in data set [13], in [14], in [15], in data set [16] and in data set [17] was “Metabolite_Detected” each time. The kcat in the data set on Bacteria [18] was 43.7 s⁻¹; in data set [19], 0.91 s⁻¹; in the data set with Klebsiella pneumoniae, 14.7 s⁻¹. The Km in the data set with Bacteria [20] came out at 16.6 µM; with Bacteria [21], 36.3 µM; with Bradyrhizobium japonicum it was 245 µM. Also, the kcat/Km in the data set with Bacteria [22] worked out at 7.17e+06 M⁻¹ s⁻¹.
